Test results published in ChEMBL document CHEMBL1133551, “Non-depolarizing neuromuscular blocking activity of bisquaternary amino di- and tripeptide derivatives” (J Med Chem, 2000).

Experiments:
Felis catus [1] = experiment: Inhibition of stimulated vagus nerve-induced bradycardia in anesthetized cats; type: functional
Outline: (§1)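 Anesthetized cats. Every 100 s the vagus nerve was stimulated for 10 s at 2-5 Hz to evoke bradycardia, and the cervical sympathetic nerve was stimulated to evoke nictitating membrane contraction. Near the end of experiments, logarithmically increasing iv doses were given at 100-s intervals. Doses giving 50% block were obtained by regression and interpolation.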

Felis catus [2] = experiment: Inhibitory potency in anesthetized cats; type: functional
Outline: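 Cats of either sex (1.9-2.6 kg), anesthetized i.p. with α-chloralose 80 mg/kg plus pentobarbitone 5 mg/kg and ventilated with room air, 37 ± 1 °C. Sciatic nerve stimulated at 0.1 Hz (0.25-ms supramaximal pulses), tibialis anterior twitch recorded. Increasing doses given iv (jugular) at 30-60-min intervals.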

Felis catus [3] = experiment: Recovery time (25-75 %) measured for NMB activity in anesthetized cats; type: functional, organism-based
Outline: (§2)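 Anesthetized, ventilated cats, tibialis anterior twitch evoked by sciatic nerve stimulation at 0.1 Hz; iv doses giving 80-95% block. Onset is injection to the first maximally depressed twitch. Duration is injection to 90% spontaneous recovery relative to predrug twitch.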

Felis catus [4] = experiment: Duration (90%) measured for NMB activity in anesthetized cats; type: functional; outline: as §2
Gallus gallus [5] = species on record: Gallus gallus; experiment: Dose causing 50% block of muscle twitch in isolated chick biventer cervicis muscle (Increase in baseline tension); conditions: Muscle tissue, read-out: ED50 (the source's name)
Felis catus [6] = experiment: Onset time was measured for NMB activity in anesthetized cats; type: functional; outline: as §2
Gallus gallus [7] = species on record: Gallus gallus; experiment: -logED50 value for chick biventer determined.; type: functional
Outline: (§3)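 Isolated chick biventer cervicis nerve-muscle preparation; bath fluid gassed with 5% CO2 in O2, pH 7.4. Motor nerves stimulated at 0.1 Hz with 0.2-ms rectangular pulses at supramaximal voltage to give indirect twitches. Concentration-twitch inhibition lines fitted by least squares, and the concentration producing 50% twitch block (µM) was read off.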

[8] = (§4) Dose causing 50% block of muscle twitch in isolated chick biventer cervicis muscle; type: functional; conditions: Gallus gallus, Muscle tissue; read-out: ED50 (the source's name); outline: as §3
Gallus gallus [9] = species on record: Gallus gallus; experiment: as §4; type: functional, Muscle tissue; outline: as §3
Felis catus [10] = species on record: Felis catus; experiment: Inhibition of stimulated vagus nerve-induced bradycardia; type: functional; outline: as §1
Felis catus [11] = species on record: Felis catus; experiment: Inhibition of superior cervical nerve-induced contractions of the nictitating membrane; type: functional; outline: as §1
Felis catus [12] = experiment: Inhibitory potency in anesthetized cats, and Onset time is reported; type: functional
Outline: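 Anesthetized cats (alpha-chloralose/pentobarbitone i.p., ventilated, 37 ± 1 °C). Tibialis anterior twitch evoked via sciatic nerve at 0.1 Hz, 0.25-ms supramaximal pulses. Increasing i.v. (jugular) doses at 30-60-min intervals. ED50 interpolated from log dose lines over 15-85% block. Onset, from injection to first maximally depressed twitch, measured at doses giving 80-95% block.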

[13] = Dose causing 50% block of muscle twitch in isolated chick biventer cervicis muscle (Increase in baseline tension); conditions: Gallus gallus, Muscle tissue; read-out: ED50 (the source's name)
Monkey [14] = experiment: Recovery time (25-75 %) measured for NMB activity in anesthetized rhesus monkeys; type: functional, organism-based; conditions: Cercopithecidae
Outline: (§5)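 Anesthetized, ventilated Rhesus monkeys; iv dosing at 3 × the 90% blocking dose. Onset is injection to the first maximally depressed twitch. Duration is injection to 90% spontaneous recovery versus predrug twitch.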

Monkey [15] = experiment: Onset time was measured for NMB activity in anesthetized rhesus monkeys; type: functional, Cercopithecidae; outline: as §5
Monkey [16] = experiment: Duration (90%) measured for NMB activity in anesthetized rhesus monkeys; type: functional, Cercopithecidae; outline: as §5
Felis catus [17] = experiment: Inhibition of superior cervical nerve-induced contractions of the nictitating membrane in anesthetized cats; type: functional
Outline: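 Cats of either sex (1.9-2.6 kg), anesthetized with i.p. alpha-chloralose 80 mg/kg plus pentobarbitone 5 mg/kg, ventilated to keep arterial pH 7.3-7.4, 37 ± 1 °C. Nictitating membrane contractions evoked by cervical sympathetic nerve stimulation, recorded every 100 s. Logarithmically increasing doses injected into the jugular vein at 100-s intervals; 50%-blocking dose obtained by regression and interpolation.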

Monkey [18] = experiment: Inhibitory potency in anesthetized rhesus monkeys; type: functional; conditions: Cercopithecidae, in Macaca mulatta
Felis catus [19] = experiment: Inhibition of superior cervical nerve-induced contractions of the nictitating membrane in anesthetized cats; Pre- and post-block increases in twitch tension and short-lived muscle fasciculations 20-30 s after dosing; type: functional, organism-based; outline: as §1

Structure (SMILES) | ED50 (Felis catus [1]) | ED50 (Felis catus [2]) | Recovery (Felis catus [3]) | Duration (Felis catus [4]) | Onset (Felis catus [6]) | pCB50 (Gallus gallus [7]) | other results
COc1ccc(CC2c3cc(OC)c(OC)cc3CC[N+]2(C)CCC(=O)OCCCCCOC(=O)CC[N+]2(C)CCc3cc(OC)c(OC)cc3C2Cc2ccc(OC)c(OC)c2)cc1OC (stereo unspecified) | 1.6 µmol/kg | 0.1 µmol/kg | 5.9 min | 19.4 min | 5.8 min |  | EC50 (Gallus gallus [5]): 410 nM
C[N+]1(CCNC(=O)C(Cc2ccccc2)NC(=O)C[N+]2(C)CCCCC2)CCOCC1 (stereo unspecified) |  |  |  |  |  | 3.39 | EC50 [8]: 407000 nM
C[N+](C)(C)CC(=O)NCC(=O)NCC[N+]1(C)CCOCC1 |  |  |  |  |  |  | EC50 (Gallus gallus [9]; Gallus gallus, Muscle tissue, read-out: ED50 (the source's name)): > 390000 nM
O=C(C[N+]1(Cc2ccc([N+](=O)[O-])cc2)CCCCC1)NC(Cc1ccccc1)C(=O)NCC[N+]1(Cc2ccc([N+](=O)[O-])cc2)CCOCC1.[Br-].[Br-] (stereo unspecified) |  | 10.1 µmol/kg |  |  |  |  | ED50 (Gallus gallus [9]): 19800 nM; ED50 (Felis catus [10]): 0.8 µmol/kg; ED50 (Felis catus [11]): > 11.2 µmol/kg
CC(=O)O[C@H]1C[C@@H]2CC[C@@H]3[C@H](CC[C@@]4(C)[C@H]3C[C@H]([N+]3(C)CCCCC3)[C@@H]4OC(C)=O)[C@@]2(C)C[C@@H]1[N+]1(C)CCCCC1 [PANCURONIUM] | 0.07 µmol/kg |  | 4 min | 11.7 min | 4.1 min | 6.7 | ED50 (Felis catus [12]): 0.03 µmol/kg; EC50 [13]: 200 nM
C=CC[N+]1([C@H]2C[C@H]3[C@@H]4CC[C@H]5C[C@H](O)[C@@H](N6CCOCC6)C[C@]5(C)[C@H]4CC[C@]3(C)[C@H]2OC(C)=O)CCCC1 [ROCURONIUM] | 2.17 µmol/kg |  | 2.9 min | 8.3 min | 2 min | 6.12 | Recovery (Monkey [14]): 5 min; Onset (Monkey [15]): 3.1 min; Duration (Monkey [16]): 13.6 min; ED50 (Felis catus [12]): 0.25 µmol/kg; EC50 [13]: 760 nM; ED50 (Felis catus [17]): 0.16 µmol/kg
C[N+](C)(C)CCOC(=O)CCC(=O)OCC[N+](C)(C)C [SUXAMETHONIUM] |  | 0.11 µmol/kg | 1.9 min | 5.7 min | 1.7 min |  | ED90 (Monkey [18]): 5.04 µmol/kg; Recovery (Monkey [14]): 2.9 min; Onset (Monkey [15]): 1.5 min; Duration (Monkey [16]): 9.7 min; ED50 (Felis catus [19]): Pre- and post-block increases in twitch tension and short-lived muscle fasciculations 20-30 s after dosing; EC50 (Gallus gallus [5]): 540 nM
